Assay results as given in paper PMC9136965 (ACS Central Science, 2022).
In brackets after ≈: the same amount, converted by molar mass. Read-outs that look alike come from different tables or passages of the source.

Tests used:
B. subtilis 168 = experiment: Cell lytic assay; type: cell-based, Bacillus subtilis; conditions: B. subtilis 168, LB, 4× MIC, OD600 at 37 °C, n = 3, Figure 5B
In short: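 B. subtilis 168 cultures exposed to test compounds or reference antibiotics to tell lysis from growth arrest. Triplicate experiments (n = 3); values plotted as means with standard deviation (s.d.).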

B. subtilis 168 cells = experiment: Bright-field microscopy of cell morphology; type: cell-based, Bacillus subtilis; conditions: B. subtilis 168, bright-field microscopy, Figure 5A

Compound | MIC (M. tuberculosis H37Ra; H37Ra) | bacteriostatic or lytic action (B. subtilis 168) | growth morphology of treated cells (B. subtilis 168 cells) | MIC (M. tuberculosis H37Ra)
CN[C@H](CC(C)C)C(=O)N[C@H]1C(=O)N[C@@H](CC(N)=O)C(=O)N[C@H]2C(=O)N[C@H]3C(=O)N[C@H](C(=O)N[C@H](C(=O)O)c4cc(O)cc(O)c4-c4cc3ccc4O)[C@H](O)c3ccc(c(Cl)c3)Oc3cc2cc(c3O[C@@H]2O[C@H](CO)[C@@H](O)[C@H](O)[C@H]2O[C@H]2C[C@](C)(N)[C@H](O)[C@H](C)O2)Oc2ccc(cc2Cl)[C@H]1O [vancomycin] | 2 µg/mL (≈ 1.38 µM) | – | – | –
complestatin | – | bacteriostatic | extended and twisted phenotype | >128 µg/mL
corbomycin | – | bacteriostatic | extended and twisted phenotype | –
